Key:
Type in all cases: functional
Fusarium oxysporum [1] = test: Fungitoxicity against Fusarium oxysporum assessed as inhibition of mycelia growth at 28 +/- 1 degC at 100 ug/mL for 96 hr by poisoned food technique
How it was run: (§1)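 Poisoned food technique in Czapek's agar dishes, with test compound incorporated at 10, 100 or 1000 μg/mL. Fungus inoculated at the dish centre and incubated 96 h at 28 ± 1 °C. Percent inhibition = 100 × (mean hyphal diameter in control − mean hyphal diameter in test) / mean hyphal diameter in control. Three replicate assays per treatment and six replicate controls. Griseofulvin and Dithane M-45 served as standards.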

Penicillium citrinum [2] = test: Fungitoxicity against Penicillium citrinum assessed as inhibition of mycelia growth at 28 +/- 1 degC at 10 ug/mL for 96 hr by poisoned food technique; how it was run: as §1
Fusarium oxysporum [3] = test: Fungitoxicity against Fusarium oxysporum assessed as inhibition of mycelia growth at 28 +/- 1 degC at 10 ug/mL for 96 hr by poisoned food technique; how it was run: as §1
Fusarium oxysporum [4] = test: Fungitoxicity against Fusarium oxysporum assessed as inhibition of mycelia growth at 28 +/- 1 degC at 1000 ug/mL for 96 hr by poisoned food technique; how it was run: as §1
Penicillium citrinum [5] = test: Fungitoxicity against Penicillium citrinum assessed as inhibition of mycelia growth at 28 +/- 1 degC at 100 ug/mL for 96 hr by poisoned food technique; how it was run: as §1
Penicillium citrinum [6] = test: Fungitoxicity against Penicillium citrinum assessed as inhibition of mycelia growth at 28 +/- 1 degC at 1000 ug/mL for 96 hr by poisoned food technique; how it was run: as §1

SMILES | inhibition at 100 µg/mL (Fusarium oxysporum [1]) [%] | inhibition at 10 µg/mL (Penicillium citrinum [2]) [%] | inhibition at 10 µg/mL (Fusarium oxysporum [3]) [%] | inhibition at 1000 µg/mL (Fusarium oxysporum [4]) [%] | inhibition at 100 µg/mL (Penicillium citrinum [5]) [%] | inhibition at 1000 µg/mL (Penicillium citrinum [6]) [%]
CC(=O)OC[C@H]1O[C@@H](n2cnc([Se](=O)(=O)c3ccccc3)n2)[C@H](OC(C)=O)[C@@H]1OC(C)=O | 32 | 12 | 15 | 41 | 30 | 38
CC(=O)OC[C@H]1O[C@@H](n2cnc([Se](=O)(=O)c3ccc(Cl)cc3)n2)C[C@@H]1OC(C)=O | 26 | 16 | 15 | 54 | 35 | 51
CC(=O)OC[C@H]1O[C@@H](n2cnc([Se](=O)(=O)c3ccc(Cl)cc3)n2)[C@H](OC(C)=O)[C@@H]1OC(C)=O | 29 | 22 | 14 | 55 | 39 | 53
Cc1ccc([Se](=O)(=O)c2ncn([C@@H]3O[C@H](CO)[C@@H](O)[C@H]3O)n2)cc1 | 80 | 69 | 62 | 88 | 78 | 80
O=[N+]([O-])c1ccc([Se](=O)(=O)c2ncn([C@H]3C[C@H](O)[C@@H](CO)O3)n2)cc1 | 60 | 33 | 41 | 82 | 63 | 87
CC(=O)OC[C@H]1O[C@@H](n2cnc([Se](=O)(=O)c3ccc(C)cc3)n2)C[C@@H]1OC(C)=O | 35 | 17 | 26 | 45 | 31 | 42
COc1ccc([Se](=O)(=O)c2ncn([C@H]3C[C@H](OC(C)=O)[C@@H](COC(C)=O)O3)n2)cc1 | 25 | 24 | 17 | 65 | 35 | 64
O=[Se](=O)(c1ccc(Cl)cc1)c1ncn([C@@H]2O[C@H](CO)[C@@H](O)[C@H]2O)n1 | 72 | 36 | 44 | 100 | 65 | 97
COc1ccc([Se](=O)(=O)c2ncn([C@H]3C[C@H](O)[C@@H](CO)O3)n2)cc1 | 76 | 42 | 65 | 91 | 48 | 76
O=[Se](=O)(c1ccc(Cl)cc1)c1ncn([C@H]2C[C@H](O)[C@@H](CO)O2)n1 | 56 | 31 | 32 | 81 | 65 | 75
COc1ccc([Se](=O)(=O)c2ncn([C@@H]3O[C@H](CO)[C@@H](O)[C@H]3O)n2)cc1 | 68 | 39 | 55 | 100 | 49 | 99
O=[Se](=O)(c1ccccc1)c1ncn([C@@H]2O[C@H](CO)[C@@H](O)[C@H]2O)n1 | 65 | 35 | 50 | 82 | 42 | 89
CC(=O)OC[C@H]1O[C@@H](n2cnc([Se](=O)(=O)c3ccc([N+](=O)[O-])cc3)n2)[C@H](OC(C)=O)[C@@H]1OC(C)=O | 55 | 24 | 30 | 65 | 41 | 62
COc1ccc([Se](=O)(=O)c2ncn([C@@H]3O[C@H](COC(C)=O)[C@@H](OC(C)=O)[C@H]3OC(C)=O)n2)cc1 | 44 | 17 | 16 | 53 | 32 | 47
O=[N+]([O-])c1ccc([Se](=O)(=O)c2ncn([C@@H]3O[C@H](CO)[C@@H](O)[C@H]3O)n2)cc1 | 48 | 37 | 35 | 81 | 59 | 86
O=[Se](=O)(c1ccccc1)c1ncn([C@H]2C[C@H](O)[C@@H](CO)O2)n1 | 42 | 65 | 33 | 77 | 74 | 81
COC1=CC(=O)C[C@@H](C)[C@]12Oc1c(Cl)c(OC)cc(OC)c1C2=O [GRISEOFULVIN] | 95 | 90 | 91 | 100 | 94 | 100
CC(=O)OC[C@H]1O[C@@H](n2cnc([Se](=O)(=O)c3ccccc3)n2)C[C@@H]1OC(C)=O | 33 | 23 | 25 | 45 | 32 | 42
Cc1ccc([Se](=O)(=O)c2ncn([C@H]3C[C@H](O)[C@@H](CO)O3)n2)cc1 | 75 | 67 | 61 | 81 | 74 | 80
CC(=O)OC[C@H]1O[C@@H](n2cnc([Se](=O)(=O)c3ccc(C)cc3)n2)[C@H](OC(C)=O)[C@@H]1OC(C)=O | 37 | 21 | 17 | 52 | 42 | 51
CC(=O)OC[C@H]1O[C@@H](n2cnc([Se](=O)(=O)c3ccc([N+](=O)[O-])cc3)n2)C[C@@H]1OC(C)=O | 28 | 18 | 16 | 54 | 34 | 51
